In one data set the target is T1, Monoglyceride lipase (Homo sapiens, UniProt Q99685).
T1 sequence (Q99685 whole entry): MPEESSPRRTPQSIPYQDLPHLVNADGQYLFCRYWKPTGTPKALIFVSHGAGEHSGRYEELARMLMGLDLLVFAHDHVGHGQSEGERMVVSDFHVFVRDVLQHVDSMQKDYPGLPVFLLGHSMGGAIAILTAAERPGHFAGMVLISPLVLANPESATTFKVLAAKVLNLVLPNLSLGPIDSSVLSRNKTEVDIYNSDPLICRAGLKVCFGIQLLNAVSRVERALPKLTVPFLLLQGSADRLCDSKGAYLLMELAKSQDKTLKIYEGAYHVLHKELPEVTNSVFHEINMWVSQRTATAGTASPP
Description: Inhibition of human recombinant MAGL using 7-HCA as substrate preincubated for 30 mins followed by substrate addition measured after 60 mins by fluorescence assay. The method in brief: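 Reaction started with 7-HCA (5 μM final), run 60 min, fluorescence Ex/Em 340/465. Percent inhibition versus no-compound and full-inhibition controls; IC50 from four-parameter fit.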

The target in a further data set is T2, Cocaine esterase (Homo sapiens, UniProt O00748).
T2 sequence (O00748 whole entry): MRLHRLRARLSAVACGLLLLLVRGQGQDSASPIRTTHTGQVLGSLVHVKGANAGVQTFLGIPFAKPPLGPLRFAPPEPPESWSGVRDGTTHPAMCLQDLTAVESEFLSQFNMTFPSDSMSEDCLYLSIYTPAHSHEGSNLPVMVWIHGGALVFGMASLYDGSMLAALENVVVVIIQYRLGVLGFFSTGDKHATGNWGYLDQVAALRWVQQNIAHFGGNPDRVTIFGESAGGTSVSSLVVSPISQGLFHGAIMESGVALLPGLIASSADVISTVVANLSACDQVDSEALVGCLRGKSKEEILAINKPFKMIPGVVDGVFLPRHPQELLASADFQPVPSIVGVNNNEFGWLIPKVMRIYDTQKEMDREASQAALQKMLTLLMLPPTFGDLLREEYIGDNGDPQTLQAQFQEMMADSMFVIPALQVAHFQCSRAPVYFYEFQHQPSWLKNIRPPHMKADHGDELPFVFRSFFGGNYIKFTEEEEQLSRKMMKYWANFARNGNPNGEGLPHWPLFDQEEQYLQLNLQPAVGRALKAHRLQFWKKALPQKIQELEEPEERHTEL
Put plainly: Inhibition of human CES2 at 1 to 10 uM relative to control.

Data set [1] concerns the target T3, Fatty-acid amide hydrolase 1 (Homo sapiens) (UniProt O00519).
T3 sequence (whole entry): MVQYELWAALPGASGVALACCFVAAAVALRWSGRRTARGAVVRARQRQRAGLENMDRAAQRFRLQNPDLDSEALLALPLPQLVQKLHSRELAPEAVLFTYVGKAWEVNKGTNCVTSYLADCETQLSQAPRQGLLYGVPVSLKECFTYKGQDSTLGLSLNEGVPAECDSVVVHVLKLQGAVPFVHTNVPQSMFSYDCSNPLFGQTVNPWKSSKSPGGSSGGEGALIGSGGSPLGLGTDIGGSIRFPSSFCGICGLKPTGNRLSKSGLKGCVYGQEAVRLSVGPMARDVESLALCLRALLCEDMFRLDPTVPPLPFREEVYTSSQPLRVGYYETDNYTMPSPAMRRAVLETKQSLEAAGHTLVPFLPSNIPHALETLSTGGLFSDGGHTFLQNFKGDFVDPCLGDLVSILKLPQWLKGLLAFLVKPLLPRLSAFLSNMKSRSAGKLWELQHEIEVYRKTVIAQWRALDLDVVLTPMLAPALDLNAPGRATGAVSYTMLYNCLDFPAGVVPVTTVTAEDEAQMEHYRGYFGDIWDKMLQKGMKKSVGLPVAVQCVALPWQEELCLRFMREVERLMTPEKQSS
Put plainly: Inhibition of human recombinant FAAH at 10 uM using arachidonoyl-AMC as substrate preincubated for 30 mins followed by substrate addition measured after 60 mins by fluorescence assay relative to control.

In data set [2] the test system is Brain. Put plainly: Ratio of unbound drug level in C57Bl6 mouse brain at 10 mg/kg, sc to 1 mg/kg, sc. It counts as ADME, organism-based. Particulars: in vivo. The essentials: (§1)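 Subcutaneous dosing of C57Bl6 mice in DMSO/Cremophor/saline (5:5:90). Plasma (NaF/K2EDTA tubes) and cerebellum collected at 0.5–24 h, 3 mice per time point. Cerebellum diluted 1:4 (w/v) with water and homogenized; samples deproteinated with methanol/acetonitrile plus internal standard, then HPLC-MS/MS. LLOQ 1.0 ng/mL plasma, 0.5 ng/mL brain homogenate. PK parameters by noncompartmental analysis.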

Data set [3] has as its target T4, Monoacylglycerol lipase ABHD6 (Homo sapiens) (UniProt Q9BV23).
T4 sequence (whole entry): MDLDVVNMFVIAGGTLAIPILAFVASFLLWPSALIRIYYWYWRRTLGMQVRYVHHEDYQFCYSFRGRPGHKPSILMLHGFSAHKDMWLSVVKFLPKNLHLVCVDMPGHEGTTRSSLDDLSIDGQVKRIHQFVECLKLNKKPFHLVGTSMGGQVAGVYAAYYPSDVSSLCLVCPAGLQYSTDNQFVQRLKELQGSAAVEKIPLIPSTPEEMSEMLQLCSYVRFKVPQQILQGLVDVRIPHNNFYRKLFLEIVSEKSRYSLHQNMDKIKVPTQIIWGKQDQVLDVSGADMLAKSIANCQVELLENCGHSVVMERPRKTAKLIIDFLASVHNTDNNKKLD
Put plainly: Inhibition of human ABHD6 at 1 to 10 uM relative to control.

Data set [4] addresses T5, Monoglyceride lipase (Homo sapiens) (UniProt Q99685).
T5 sequence (whole entry): T1 sequence (Q99685 whole entry)
Description: Inhibition of human recombinant MAGL at 1 to 10 uM using 7-HCA as substrate preincubated for 30 mins followed by substrate addition measured after 60 mins by fluorescence assay relative to control.

The test system of data set [5] is Mus musculus. Description: In vivo inhibition of MAGL in C57Bl6 mouse assessed as increase in 2-AG levels in brain at 10 mg/kg, sc after 8 hrs by LC-MS/MS method relative to control. It is filed as functional. The essentials:
(§2)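 C57Bl6 mice, 7 weeks old, 4 per cage, food and water ad libitum, dosed subcutaneously in DMSO/Cremophor/saline (5:5:90, v/v/v). Brains taken after isoflurane, cardiac puncture and cervical dislocation at 0.5, 1, 2, 4, 8, 12 and 24 h (3 mice per time point); vehicle group at 1 h. Frozen in liquid nitrogen, homogenized in 3 volumes PMSF/NH4OAc buffer pH 2.0, d5-2-AG internal standard, ACN extraction, LC-MS/MS (positive ESI, SRM).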

The nature of data set [6]: Tmax in C57Bl6 mouse at 10 mg/kg, sc. It counts as ADME, organism-based. The settings on record: in vivo. The method in brief:
as §1

In data set [7] the test system is Brain. Put plainly: Unbound drug level in C57Bl6 mouse brain at 1 mg/kg, sc at 0.5 hrs. It counts as ADME, organism-based. The settings on record: in vivo. The essentials: as §1
A short description of data set [8]: Ratio of unbound drug level in C57Bl6 mouse brain to plasma at 1 to 10 mg/kg, sc. It counts as ADME, organism-based.
The subject of data set [9] is Mus musculus. Description: In vivo inhibition of MAGL in C57Bl6 mouse assessed as increase in 2-AG levels in brain at 10 mg/kg, sc measured after 24 hrs by LC-MS/MS method. It is filed as functional, organism-based. The method in brief:
as §2

Data set [10] is described as follows: Cmax in C57Bl6 mouse brain at 1 mg/kg, sc. It counts as ADME, organism-based. More on the design: dose 1 mg/kg, route subcutaneous. The method in brief:
as §1

Activity calls are given as the source filed them. The calls are words filed in the database; no cut-off is given here. Where only a bound is given, the exact number is not on record here.

The values that follow come from ChEMBL document CHEMBL4028902, “Azetidine and Piperidine Carbamates as Efficient, Covalent Inhibitors of Monoacylglycerol Lipase” (J Med Chem, 2017).

For `O=C(OC(C(F)(F)F)C(F)(F)F)N1CC(c2ccn(-c3ccccc3)n2)C1`, at Monoglyceride lipase, the half-maximal inhibitory concentration (IC50) was 0.18 nM. The “inhibition (INH)” value against Cocaine esterase was > 70%. The inhibition in data set [1], in [3] and in data set [4] was > 70% throughout. For the same molecule, the Ratio in the data set on Brain [2] is given as 100. For the same molecule, in the data set on Mus musculus [5], the “fold change (FC)” value stood at 5. For the same molecule, in [6], the Tmax was determined as 30 min. Also, the “Drug uptake(free)” value in the data set with Brain [7] was found to be 0.02 nM.
As to `O=C(OC(C(F)(F)F)C(F)(F)F)N1CCC(c2ccn(-c3ccccc3)n2)CC1`, at Monoglyceride lipase, the IC50 is 2 nM. The “inhibition (INH)” value against Cocaine esterase is > 70%. Also, the Kp uu in [8] came out at 0.5. Moreover, the inhibition in data set [1], in data set [3] and in [4] was > 70% each time. For the same molecule, in the data set with Mus musculus [9], the inhibition result is “Active”. This molecule also yielded a Cmax in data set [10] of 0.14 nM.
